Legend:
Homo sapiens [1] = assay: Toxicity in healthy human assessed as occurrence of nausea at 75 mg, po administered as single dose relative to control; type: organism-based; conditions: in vivo
Homo sapiens [2] = assay: Toxicity in healthy human assessed as occurrence of frequent bowel movements at 1 mg, po administered as single dose relative to control; type: organism-based; conditions: in vivo
[3] = Renal clearance in healthy human at 12.5 mg, po administered as single dose coadministered with 100 mg of ritonavir by high-pressure liquid chromatography-tandem mass spectrometry/mass spectrometry method; type: ADME, organism-based, Kidney; conditions: in vivo, read-out: CL_renal (converted)
Homo sapiens [4] = assay: Toxicity in healthy human assessed as occurrence of neurological eyelid disorder at 1 mg, po administered as single dose relative to control; type: organism-based; conditions: in vivo
Homo sapiens [5] = assay: Toxicity in healthy human assessed as occurrence of diarrhea at 50 mg, po administered as single dose coadministered with 100 mg of ritonavir; type: organism-based; conditions: in vivo
[6] = AUC (0 to infinity) in healthy human at 37.5 mg, po administered as single dose coadministered with 100 mg of ritonavir; type: ADME, organism-based; design: dose 37.5 mg, route oral, time infinity; conditions: plasma
In short: (§1)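 Healthy male volunteers, fasted. Ritonavir 100 mg given 10 h before and again together with single oral BILR 355 in PEG solution. EDTA plasma sampled predose to 144 h. LC-MS/MS assay after protein precipitation. Noncompartmental analysis, AUC by linear up/log down trapezoidal rule; Vss = CL/F·(MRTp.o. − 1/Ka).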

[7] = Apparent oral clearance in healthy human at 62.5 mg, po administered as single dose coadministered with 100 mg of ritonavir; type: ADME, organism-based; conditions: in vivo; in short: as §1
[8] = AUC (0 to last) in healthy human at 25 mg, po administered as single dose coadministered with 100 mg of ritonavir; type: ADME, organism-based; design: dose 25 mg, route oral, time 0 - last; conditions: plasma; in short: as §1
Homo sapiens [9] = assay: Toxicity in healthy human assessed as occurrence of neurological eyelid disorder at 25 mg, po administered as single dose relative to control; type: organism-based; conditions: in vivo
[10] = Apparent volume of distribution in terminal phase in healthy human at 5 mg, po administered as single dose; type: ADME, organism-based; conditions: in vivo, read-out: Vz/F
In short: (§2)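 Single fasting oral dose of BILR 355 in PEG solution with 200 ml tap water, given to healthy males. Standard breakfast came 60-90 min after the dose. EDTA plasma was sampled predose to 144 h, stored below −18°C and assayed by LC-MS/MS after protein precipitation. Noncompartmental analysis gave Vz/F. Vss/F = CL/F·(MRTp.o. − 1/Ka), with Ka from compartmental modelling.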

[11] = Apparent volume of distribution at steady state in healthy human at 5 mg, po administered as single dose; type: ADME, organism-based; conditions: in vivo, read-out: Vss/F; in short: as §2
[12] = Mean residence time in healthy human at 75 mg, po administered as single dose coadministered with 100 mg of ritonavir; type: ADME, organism-based; conditions: in vivo
[13] = Renal clearance in healthy human at 75 mg, po administered as single dose coadministered with 100 mg of ritonavir by high-pressure liquid chromatography-tandem mass spectrometry/mass spectrometry method; type: ADME, organism-based, Kidney; conditions: in vivo, read-out: CL_renal (converted)
[14] = Apparent volume of distribution in terminal phase in healthy human at 5 mg, po administered as single dose coadministered with 100 mg of ritonavir; type: ADME, organism-based; conditions: in vivo, read-out: Vz/F
In short: (§3)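 Healthy male volunteers, fasted overnight, got one oral dose of BILR 355 in PEG solution with 200 ml water. Ritonavir 100 mg was given 10 h before and again with the dose. Plasma was sampled (EDTA) from predose to 144 h and assayed by validated LC-MS/MS. Cmax and Vz/F came from noncompartmental analysis. Vss/F = CL/F·(MRTp.o. − 1/Ka), with Ka from compartmental modelling.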

Homo sapiens [15] = assay: Toxicity in healthy human assessed as occurrence of herpes simplex at 75 mg, po administered as single dose relative to control; type: organism-based; conditions: in vivo
[16] = Drug excretion in healthy human urine assessed as unchanged drug at 25 mg, po administered as single dose by high-pressure liquid chromatography-tandem mass spectrometry/mass spectrometry method; type: ADME, organism-based; conditions: read-out: Drug uptake
In short: (§4)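 Urine was collected by weight after one oral dose of BILR 355 in PEG solution in fasted healthy males. Intervals were predose blank, 0-6, 6-24 and 24-72 h, with the bladder voided before each. Aliquots were stored at −20°C and assayed by LC-MS/MS. fe = amount of unchanged drug excreted (Ae) as a percentage of the administered dose.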

[17] = Cmax in healthy human at 25 mg, po administered as single dose coadministered with 100 mg of ritonavir by high-pressure liquid chromatography-tandem mass spectrometry/mass spectrometry method; type: ADME, organism-based; design: dose 25 mg, route oral; conditions: in vivo; in short: as §3
Homo sapiens [18] = assay: Toxicity in healthy human assessed as occurrence of neurological eyelid disorder at 75 mg, po administered as single dose relative to control; type: organism-based; conditions: in vivo
Homo sapiens [19] = assay: Toxicity in healthy human assessed as occurrence of headache at 75 mg, po administered as single dose relative to control; type: organism-based; conditions: in vivo
Homo sapiens [20] = assay: Toxicity in healthy human assessed as occurrence of aphthous stomatitis at 50 mg, po administered as single dose coadministered with 100 mg of ritonavir; type: organism-based; conditions: in vivo
[21] = Drug excretion in healthy human urine assessed as unchanged drug at 50 mg, po administered as single dose by high-pressure liquid chromatography-tandem mass spectrometry/mass spectrometry method; type: ADME, organism-based; conditions: read-out: Drug uptake; in short: as §4
Homo sapiens [22] = assay: Toxicity in healthy human assessed as occurrence of fatigue at 62.5 mg, po administered as single dose coadministered with 100 mg of ritonavir; type: organism-based; conditions: in vivo
Homo sapiens [23] = assay: Toxicity in healthy human assessed as occurrence of migraine at 50 mg, po administered as single dose relative to control; type: organism-based; conditions: in vivo
Homo sapiens [24] = assay: Toxicity in healthy human assessed as occurrence of migraine at 100 mg, po administered as single dose relative to control; type: organism-based; conditions: in vivo
[25] = Tmax in healthy human at 50 mg, po administered as single dose; type: ADME, organism-based; conditions: in vivo
[26] = Apparent oral clearance in healthy human at 5 mg, po administered as single dose; type: ADME, organism-based; conditions: in vivo
In short: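 Healthy male volunteers, six active plus two placebo per dose group, single oral dose in PEG solution with 200 ml water after overnight fast; breakfast 60 to 90 min post-dose. EDTA plasma sampled predose to 144 h. Assayed by validated LC-MS/MS after protein precipitation. Noncompartmental analysis, AUC by linear up/log down trapezoidal rule; Vss = CL/F·(MRTp.o. − 1/Ka).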

[27] = AUC (0 to last) in healthy human at 75 mg, po administered as single dose coadministered with 100 mg of ritonavir; type: ADME, organism-based; design: dose 75 mg, route oral, time 0 - last; conditions: plasma; in short: as §1
[28] = AUC (0 to last) in high fat fed healthy human at 50 mg, po administered as single dose coadministered with 100 mg of ritonavir; type: ADME, organism-based; design: dose 50 mg, route oral, time 0 - last; conditions: plasma
In short: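 Fed cohort of 6 healthy men given an FDA-type high-fat breakfast (about 150, 250 and 500 to 600 cal from protein, carbohydrate and fat) 30 min before dosing. Ritonavir 100 mg given 10 h earlier and again with the single oral dose in PEG solution. Plasma sampled to 144 h, LC-MS/MS, noncompartmental analysis.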

[29] = AUC (0 to last) in healthy human at 37.5 mg, po administered as single dose coadministered with 100 mg of ritonavir; type: ADME, organism-based; design: dose 37.5 mg, route oral, time 0 - last; conditions: plasma; in short: as §1
Homo sapiens [30] = assay: Toxicity in healthy human assessed as occurrence of headache at 12.5 mg, po administered as single dose relative to control; type: organism-based; conditions: in vivo
[31] = Apparent oral clearance in healthy human at 25 mg, po administered as single dose coadministered with 100 mg of ritonavir; type: ADME, organism-based; conditions: in vivo; in short: as §1

## CCN1c2ncc(CCOc3cc[n+]([O-])c4ccccc34)cc2C(=O)N(C)c2cccnc21 [BILR 355]
Homo sapiens [1]
  Activity: 0%
Homo sapiens [2]
  Activity: 0%
[3]
  CL renal: 7.3 mL/min
Homo sapiens [4]
  Activity: 0%
Homo sapiens [5]
  Activity: 0%
[6]
  AUC(0-inf): 5960 ng·h/mL
[7]
  CL/F: 141 mL/min
[8]
  AUC(0-t): 4140 ng·h/mL
Homo sapiens [9]
  Activity: 0%
[10]
  Vd/F: 956 L
[11]
  Vd/F: 1020 L
[12]
  MRT: 17.4 h
[13]
  CL renal: 5.85 mL/min
[14]
  Vd/F: 153 L
Homo sapiens [15]
  Activity: 0%
[16]
  dose excreted: 0.405%
[17]
  Cmax: 226 ng/mL
Homo sapiens [18]
  Activity: 16.7%
Homo sapiens [19]
  Activity: 0%
Homo sapiens [20]
  Activity: 0%
[21]
  dose excreted: 0.485%
Homo sapiens [22]
  Activity: 0%
Homo sapiens [23]
  Activity: 0%
Homo sapiens [24]
  Activity: 0%
[25]
  Tmax: 0.667 h
[26]
  CL/F: 2480 mL/min
[27]
  AUC(0-t): 12100 ng·h/mL
[28]
  AUC(0-t): 7970 ng·h/mL
[29]
  AUC(0-t): 5800 ng·h/mL
Homo sapiens [30]
  Activity: 0%
[31]
  CL/F: 98 mL/min

Source: ChEMBL document CHEMBL1629563, “Pharmacokinetic and safety evaluation of BILR 355, a second-generation nonnucleoside reverse transcriptase inhibitor, in healthy volunteers” (Antimicrob Agents Chemother, 2008)
